≈ marks a conversion by molar mass, not a printed value. Calls of active or inactive are those of the source. No cut-off for these calls is given here.
How the values were obtained:
[1] = Metabolic stability in human liver microsome assessed as compound remaining after 60 mins; type: ADME; conditions: liver microsomes, read-out: INH
How it was run: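 Compounds were incubated with pooled human liver microsomes for 60 minutes, and the percentage of parent compound remaining was measured.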

[2] = biological target: T1, Enoyl-acyl carrier reductase (Toxoplasma gondii, UniProt Q6UCJ9); test: Inhibition of Toxoplasma gondii enoyl reductase
T1 sequence (Q6UCJ9 whole entry): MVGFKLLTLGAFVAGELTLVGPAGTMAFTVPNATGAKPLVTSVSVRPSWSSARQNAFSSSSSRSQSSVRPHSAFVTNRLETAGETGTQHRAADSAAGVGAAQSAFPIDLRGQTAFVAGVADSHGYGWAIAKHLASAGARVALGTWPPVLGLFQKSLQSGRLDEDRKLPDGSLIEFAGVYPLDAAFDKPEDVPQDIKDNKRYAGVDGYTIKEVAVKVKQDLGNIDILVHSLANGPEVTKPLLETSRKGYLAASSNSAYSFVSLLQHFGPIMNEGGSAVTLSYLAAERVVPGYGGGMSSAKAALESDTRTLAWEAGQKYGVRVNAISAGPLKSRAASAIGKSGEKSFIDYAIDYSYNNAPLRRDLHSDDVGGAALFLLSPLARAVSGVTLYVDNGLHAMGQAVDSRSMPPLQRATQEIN
How it was run: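 Recombinant TgENR (20 nM) was assayed in 100 mM Na/K phosphate pH 7.5, 150 mM NaCl and 100 μM NADH. Compounds were added in DMSO (2% final), and reactions were started at 25°C with 100 μM crotonyl-CoA. NADH consumption was followed at 340 nm.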

[3] = system: Toxoplasma gondii; test: Antiparasitic activity against Toxoplasma gondii infected in HFF after 24 hrs by [3H]uracil incorporation assay; type: functional
How it was run: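 Human foreskin fibroblasts were infected with T. gondii tachyzoites and given 1 h to invade before inhibitors were added. Cultures ran 3 days, then 3H-uracil was added for a further day. Parasite growth was read as uracil incorporation by liquid scintillation counting. MIC50 and MIC90 are the concentrations giving 50% and 90% growth inhibition. There were 6 replicate samples per group.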

[4] = system: HFF; test: Toxicity to HFF; type: cell-based; conditions: human
How it was run: (§1)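 Host-cell toxicity was tested on non-confluent fibroblast monolayers by 3H-thymidine incorporation, alongside visual inspection of monolayer integrity. Testing ran simultaneously with the parasite inhibition assay, and the highest concentration tested was scored.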

[5] = system: Toxoplasma gondii; test: Antiparasitic activity against Toxoplasma gondii RH infected in ip dosed CD1 mouse; type: functional, organism-based
How it was run: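 CD1 mice were infected intraperitoneally with 2000 RH (Type 1) parasites, a lethal inoculum. Inhibitors were given intraperitoneally at 10mg/kg. Read-outs were peritoneal parasite burden by microscopy at day 5 and survival up to day 5 post-infection. There were 6 mice per group.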

[6] = biological target: CYP2C9 (Homo sapiens, UniProt P11712); test: Inhibition of CYP2C9 at 10 uM; type: ADME
How it was run: (§2)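 Inhibition was measured against recombinant CYP450 isozymes 2C9, 2D6 and 3A4, each with compound at 10μM, and reported as percent inhibition.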

[7] = biological target: CYP2D6 (Homo sapiens, UniProt P10635); test: Inhibition of CYP2D6 at 10 uM; type: ADME; how it was run: as §2
[8] = biological target: CYP3A4 (Homo sapiens, UniProt P08684); test: Inhibition of CYP3A4 at 10 uM; type: ADME; how it was run: as §2
[9] = system: HFF; test: Toxicity to HFF at highest concentration; type: cell-based; conditions: human; how it was run: as §1

Chain of CYP2D6 (P10635 whole entry): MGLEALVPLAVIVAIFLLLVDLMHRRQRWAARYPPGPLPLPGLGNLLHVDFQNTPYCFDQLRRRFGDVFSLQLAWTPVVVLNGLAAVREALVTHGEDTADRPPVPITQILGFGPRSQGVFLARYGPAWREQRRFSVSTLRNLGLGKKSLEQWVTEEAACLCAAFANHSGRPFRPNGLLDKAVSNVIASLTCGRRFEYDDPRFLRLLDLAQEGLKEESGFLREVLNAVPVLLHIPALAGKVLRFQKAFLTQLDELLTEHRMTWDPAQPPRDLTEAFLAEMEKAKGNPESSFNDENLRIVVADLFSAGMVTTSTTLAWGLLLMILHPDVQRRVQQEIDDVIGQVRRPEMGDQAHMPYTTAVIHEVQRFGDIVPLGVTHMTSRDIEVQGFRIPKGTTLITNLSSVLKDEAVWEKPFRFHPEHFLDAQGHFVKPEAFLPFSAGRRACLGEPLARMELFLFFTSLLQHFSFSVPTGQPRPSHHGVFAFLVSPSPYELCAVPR
Chain of CYP3A4 (P08684 whole entry): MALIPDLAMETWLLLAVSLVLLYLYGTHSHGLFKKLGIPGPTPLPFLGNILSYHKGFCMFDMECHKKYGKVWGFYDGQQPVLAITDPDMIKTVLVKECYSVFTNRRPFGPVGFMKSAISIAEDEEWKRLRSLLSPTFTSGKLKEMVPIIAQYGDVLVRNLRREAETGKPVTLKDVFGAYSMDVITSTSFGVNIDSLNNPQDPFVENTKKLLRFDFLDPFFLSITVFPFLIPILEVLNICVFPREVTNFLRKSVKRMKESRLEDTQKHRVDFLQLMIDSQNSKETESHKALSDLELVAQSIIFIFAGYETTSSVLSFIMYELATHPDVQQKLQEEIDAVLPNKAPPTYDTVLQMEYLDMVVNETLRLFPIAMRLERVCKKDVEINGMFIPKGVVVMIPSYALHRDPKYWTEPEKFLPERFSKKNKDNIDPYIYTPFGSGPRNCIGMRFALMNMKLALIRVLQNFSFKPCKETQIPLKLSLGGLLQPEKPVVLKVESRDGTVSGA
Chain of CYP2C9 (P11712 whole entry): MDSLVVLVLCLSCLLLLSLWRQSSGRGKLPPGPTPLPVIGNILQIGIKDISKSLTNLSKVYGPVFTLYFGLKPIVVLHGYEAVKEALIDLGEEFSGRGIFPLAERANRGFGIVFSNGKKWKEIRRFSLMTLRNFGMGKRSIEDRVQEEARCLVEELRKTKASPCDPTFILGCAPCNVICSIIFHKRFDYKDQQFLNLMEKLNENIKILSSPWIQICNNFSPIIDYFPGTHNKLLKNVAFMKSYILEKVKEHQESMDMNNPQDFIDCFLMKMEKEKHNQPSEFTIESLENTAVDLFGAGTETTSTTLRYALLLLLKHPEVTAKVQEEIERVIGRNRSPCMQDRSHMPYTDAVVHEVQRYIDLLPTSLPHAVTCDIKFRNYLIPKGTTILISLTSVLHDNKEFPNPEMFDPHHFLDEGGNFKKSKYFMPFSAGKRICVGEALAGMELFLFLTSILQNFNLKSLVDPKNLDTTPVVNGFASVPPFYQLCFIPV

CCCc1ccc(Oc2ccc(C#N)cc2Cl)c(O)c1
remaining at 1 h [1]: 45.1% | IC50 [2]: < 20 nM | MIC50 [3]: 3 µM (≈ 0.863 µg/mL) | MIC90 [3]: 5 µM (≈ 1.44 µg/mL) | Activity [4]: 5 µM | Activity [5]: Active | inhibition at 10 µM [6]: > 85% | inhibition at 10 µM [7]: < 22% | inhibition at 10 µM [8]: < 22% | Activity [9]: Non-toxic
